Experimental data as given in ChEMBL document CHEMBL4138284, “Biomimetic Stereoselective Sulfa-Michael Addition Leads to Platensimycin and Platencin Sulfur Analogues against Methicillin-Resistant Staphylococcus aureus” (J Nat Prod, 2018).
Converted amounts (≈) assume the structure as drawn.

Tests used:
Staphylococcus aureus [1] = assay: Antibacterial activity against methicillin-sensitive Staphylococcus aureus isolate 4 incubated overnight by agar dilution method; assay type: functional
Method in brief: (§1)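 MIC by agar dilution. Strains were grown overnight in LB broth and diluted, then about 10^4 CFU (2 μL spots) were spotted onto LB agar plates containing test compound at 0.5 to 8 μg mL−1 agar. Plates were incubated overnight at 37 °C and inspected for growth. Clinical MSSA and MRSA isolates came from local hospitals.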

Staphylococcus aureus [2] = assay: Antibacterial activity against methicillin-resistant Staphylococcus aureus isolate 11 incubated overnight by agar dilution method; assay type: functional; method in brief: as §1
Staphylococcus aureus [3] = assay: Antibacterial activity against methicillin-resistant Staphylococcus aureus isolate 6 incubated overnight by agar dilution method; assay type: functional; method in brief: as §1
[4] = Stability of the compound in PBS at pH 7.1 at 0.1 mg/ml after 16 hrs by HPLC analysis; assay type: physicochemical; details: buffer, pH 7.1, 16 h
Method in brief: (§2)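 Compound at 0.1 mg mL−1 dissolved in 1 mM PBS at the stated pH. Held at 37 °C for 16 h. Remaining compound and retro-Michael reversion products analysed by HPLC.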

Staphylococcus aureus [5] = assay: Antibacterial activity against methicillin-sensitive Staphylococcus aureus isolate 3 incubated overnight by agar dilution method; assay type: functional; method in brief: as §1
Staphylococcus aureus [6] = assay: Antibacterial activity against methicillin-resistant Staphylococcus aureus isolate 7 incubated overnight by agar dilution method; assay type: functional; method in brief: as §1
Staphylococcus aureus [7] = assay: Antibacterial activity against methicillin-resistant Staphylococcus aureus isolate 8 incubated overnight by agar dilution method; assay type: functional; method in brief: as §1
Staphylococcus aureus [8] = assay: Antibacterial activity against methicillin-resistant Staphylococcus aureus isolate 5 incubated overnight by agar dilution method; assay type: functional; method in brief: as §1
Staphylococcus aureus [9] = assay: Antibacterial activity against methicillin-resistant Staphylococcus aureus isolate 9 incubated overnight by agar dilution method; assay type: functional; method in brief: as §1
Staphylococcus aureus [10] = assay: Antibacterial activity against Staphylococcus aureus ATCC 29213 incubated overnight by agar dilution method; assay type: functional; method in brief: as §1
Staphylococcus aureus [11] = assay: Antibacterial activity against methicillin-sensitive Staphylococcus aureus isolate 1 incubated overnight by agar dilution method; assay type: functional; method in brief: as §1
Staphylococcus aureus [12] = assay: Antibacterial activity against methicillin-sensitive Staphylococcus aureus isolate 2 incubated overnight by agar dilution method; assay type: functional; method in brief: as §1
[13] = Stability of the compound in PBS at pH 5.8 at 0.1 mg/ml after 16 hrs by HPLC analysis; assay type: physicochemical; details: buffer, pH 5.8, 16 h; method in brief: as §2
Staphylococcus aureus [14] = assay: Antibacterial activity against methicillin-resistant Staphylococcus aureus isolate 10 incubated overnight by agar dilution method; assay type: functional; method in brief: as §1

Row | Structure (SMILES) | MIC (Staphylococcus aureus [1]) [µg/mL] | MIC (Staphylococcus aureus [2]) [µg/mL] | MIC (Staphylococcus aureus [3]) [µg/mL] | Stability [4] | MIC (Staphylococcus aureus [5]) [µg/mL] | MIC (Staphylococcus aureus [6]) [µg/mL] | MIC (Staphylococcus aureus [7]) [µg/mL] | MIC (Staphylococcus aureus [8]) [µg/mL] | MIC (Staphylococcus aureus [9]) [µg/mL] | MIC (Staphylococcus aureus [10]) [µg/mL] | MIC (Staphylococcus aureus [11]) [µg/mL] | MIC (Staphylococcus aureus [12]) [µg/mL] | Stability [13] | MIC (Staphylococcus aureus [14]) [µg/mL]
1 | C=C1C[C@@]23CCC1C[C@@H]2[C@](C)(CCC(=O)Nc1c(O)ccc(C(=O)O)c1O)C(=O)C[C@@H]3SC(C)=O (single isomer, unassigned) | 1 (≈ 1.99 µM) | 4 (≈ 7.97 µM) | 2 (≈ 3.99 µM) | Stable | 1 (≈ 1.99 µM) | 2 (≈ 3.99 µM) | 2 (≈ 3.99 µM) | 2 (≈ 3.99 µM) | 2 (≈ 3.99 µM) | 4 (≈ 7.97 µM) | 1 (≈ 1.99 µM) | 1 (≈ 1.99 µM) | Stable | 2 (≈ 3.99 µM)
2 | C[C@]12C[C@]34C[C@@H]1C[C@H](O2)[C@H]3[C@](C)(CCC(=O)Nc1c(O)ccc(C(=O)O)c1O)C(=O)C[C@@H]4SC(=O)c1ccccc1 | 1 (≈ 1.73 µM) | 2 (≈ 3.45 µM) | 1 (≈ 1.73 µM) | Stable | 1 (≈ 1.73 µM) | 2 (≈ 3.45 µM) | 1 (≈ 1.73 µM) | 2 (≈ 3.45 µM) | 1 (≈ 1.73 µM) | 1 (≈ 1.73 µM) | 1 (≈ 1.73 µM) | 1 (≈ 1.73 µM) | Stable | 1 (≈ 1.73 µM)
3 | C[C@]12C[C@]34C[C@@H]1C[C@H](O2)[C@H]3[C@](C)(CCC(=O)Nc1c(O)ccc(C(=O)O)c1O)C(=O)C[C@@H]4SC(=O)c1ccc2ccccc2c1 | 0.5 (≈ 0.794 µM) | 4 (≈ 6.35 µM) | 1 (≈ 1.59 µM) |  | 0.5 (≈ 0.794 µM) | 4 (≈ 6.35 µM) | 1 (≈ 1.59 µM) | 2 (≈ 3.18 µM) | 1 (≈ 1.59 µM) | 2 (≈ 3.18 µM) | 1 (≈ 1.59 µM) | 0.5 (≈ 0.794 µM) |  | 1 (≈ 1.59 µM)
4 | COc1ccc(C(=O)S[C@H]2CC(=O)[C@@](C)(CCC(=O)Nc3c(O)ccc(C(=O)O)c3O)[C@@H]3[C@@H]4C[C@H]5C[C@]23C[C@]5(C)O4)cc1 | 1 (≈ 1.64 µM) | 2 (≈ 3.28 µM) | 1 (≈ 1.64 µM) | Stable | 1 (≈ 1.64 µM) | 2 (≈ 3.28 µM) | 1 (≈ 1.64 µM) | 2 (≈ 3.28 µM) | 1 (≈ 1.64 µM) | 1 (≈ 1.64 µM) | 1 (≈ 1.64 µM) | 1 (≈ 1.64 µM) | Stable | 1 (≈ 1.64 µM)
5 | C[C@]12C[C@]34C[C@@H]1C[C@H](O2)[C@H]3[C@](C)(CCC(=O)Nc1c(O)ccc(C(=O)O)c1O)C(=O)C[C@@H]4SC(=O)c1cccc(F)c1 | 1 (≈ 1.67 µM) | 2 (≈ 3.35 µM) | 1 (≈ 1.67 µM) |  | 1 (≈ 1.67 µM) | 2 (≈ 3.35 µM) | 1 (≈ 1.67 µM) | 1 (≈ 1.67 µM) | 1 (≈ 1.67 µM) | 2 (≈ 3.35 µM) | 1 (≈ 1.67 µM) | 1 (≈ 1.67 µM) |  | 1 (≈ 1.67 µM)
6 | CCS[C@H]1CC(=O)[C@@](C)(CCC(=O)Nc2c(O)ccc(C(=O)O)c2O)[C@@H]2[C@@H]3C[C@H]4C[C@]12C[C@]4(C)O3 | 1 (≈ 1.99 µM) | 1 (≈ 1.99 µM) | 2 (≈ 3.97 µM) | Stable | 1 (≈ 1.99 µM) | 1 (≈ 1.99 µM) | 1 (≈ 1.99 µM) | 1 (≈ 1.99 µM) | 1 (≈ 1.99 µM) | 0.5 (≈ 0.993 µM) | 0.5 (≈ 0.993 µM) | 0.5 (≈ 0.993 µM) | Stable | 1 (≈ 1.99 µM)
7 | C[C@]12C[C@]34C[C@@H]1C[C@H](O2)[C@H]3[C@](C)(CCC(=O)Nc1c(O)ccc(C(=O)O)c1O)C(=O)C[C@@H]4SC(=O)c1cccc(C(F)(F)F)c1 | 0.5 (≈ 0.772 µM) | 2 (≈ 3.09 µM) | 1 (≈ 1.54 µM) |  | 1 (≈ 1.54 µM) | 2 (≈ 3.09 µM) | 1 (≈ 1.54 µM) | 1 (≈ 1.54 µM) | 1 (≈ 1.54 µM) | 2 (≈ 3.09 µM) | 1 (≈ 1.54 µM) | 1 (≈ 1.54 µM) |  | 1 (≈ 1.54 µM)
